Compound activity as filed in PubChem BioAssay.
In the library only some 2.3% were active in any assay of this set; here they are far more common.
TRPC4 inh = blocks the mouse TRPC4 cation channel; AID 2247; Q9QUQ5; HEK293 TRPC4beta/mu-opioid, DAMGO-evoked Fluo4 calcium flux; hits give low values; B-score at 10 µM; 300,000 tested, 0.39% active;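 active = B-score over 3 SD under the library average, no early fluorescence shift, positive overall ratio signal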
Target sequence (Q9QUQ5 whole entry, looked up): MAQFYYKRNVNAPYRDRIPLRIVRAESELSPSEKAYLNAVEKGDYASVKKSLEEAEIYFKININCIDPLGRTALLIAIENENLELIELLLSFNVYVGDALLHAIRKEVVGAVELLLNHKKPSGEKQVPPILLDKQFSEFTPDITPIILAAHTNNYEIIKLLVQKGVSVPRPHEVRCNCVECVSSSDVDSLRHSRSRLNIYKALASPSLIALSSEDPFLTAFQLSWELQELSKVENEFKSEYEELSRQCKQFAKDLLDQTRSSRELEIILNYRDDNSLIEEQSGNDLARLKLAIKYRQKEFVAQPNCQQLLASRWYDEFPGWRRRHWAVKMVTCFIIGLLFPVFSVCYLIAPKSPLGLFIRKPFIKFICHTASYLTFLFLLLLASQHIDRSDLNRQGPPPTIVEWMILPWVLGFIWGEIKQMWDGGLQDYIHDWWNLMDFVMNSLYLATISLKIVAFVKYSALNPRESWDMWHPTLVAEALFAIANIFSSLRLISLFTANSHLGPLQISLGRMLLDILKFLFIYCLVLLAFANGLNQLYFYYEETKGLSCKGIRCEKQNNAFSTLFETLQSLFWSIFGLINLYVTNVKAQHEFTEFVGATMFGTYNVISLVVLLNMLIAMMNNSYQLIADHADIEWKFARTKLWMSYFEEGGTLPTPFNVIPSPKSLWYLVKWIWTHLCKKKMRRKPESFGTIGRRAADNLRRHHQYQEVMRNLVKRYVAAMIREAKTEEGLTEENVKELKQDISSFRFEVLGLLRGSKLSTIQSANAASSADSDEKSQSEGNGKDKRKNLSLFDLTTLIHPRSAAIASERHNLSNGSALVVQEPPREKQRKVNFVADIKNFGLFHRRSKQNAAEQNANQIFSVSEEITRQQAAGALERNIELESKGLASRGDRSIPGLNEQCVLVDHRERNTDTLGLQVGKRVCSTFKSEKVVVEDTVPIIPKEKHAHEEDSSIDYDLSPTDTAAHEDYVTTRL
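Assay system: HEK293 cells with stable TRPC4beta plus mu-opioid receptor expression; Probe or stimulus: DAMGO in two steps, submaximal then maximal; Dosing: single-point compound dosing; Measured by: Fluo4 calcium-dye fluorescence, kinetic read; Read-out basis: B score from integrated Fluo4 fluorescence ratio.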
TRPC4 PAM = TRPC4 (mouse) allosteric potentiation. B-score at 10 µM. Q9QUQ5. HEK293 TRPC4beta/mu-opioid, DAMGO EC20, Fluo-4 Ca2+ flux; hits give high values. 310,000 tested, 0.42% active;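 active = B-score of calcium response area above 5 SD of library B-scores, with initial fluorescence ratio within 5 SD of library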;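 note: B-score of integrated fluorescence ratio over time as area under calcium response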
TRPC4 agonist = TRPC4 (mouse) channel activation; Q9QUQ5; HEK293 TRPC4beta/mu-opioid, Fluo4 calcium fluorescence; hits give high values; B-score at 10 µM; 310,000 tested, 0.49% active;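 active = B-score above 5 SD of library B-scores, and initial fluorescence ratio not above library mean plus 5 SD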;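 note: positive B-score marks a calcium rise read as TRPC4 activation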
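Technique: kinetic Fluo4 calcium fluorescence; Test system: TRPC4beta and mu-opioid receptor HEK293 stable cells; Measure: B-scored integrated calcium fluorescence ratio; Benchmarks: low control buffer alone, high control maximal DAMGO; Schedule: 45 min room-temperature Fluo4 loading, 110 s read.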
TRPC6 inh = mouse TRPC6 channel inhibition | Q61143 | HEK293-TRPC6, membrane potential dye, ACh-evoked depolarization; hits give low values | B-score at 10 µM | 310,000 tested, 1.1% active | AID 2553;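 active = B-score under library mean minus 3 SD, initial fluorescence not abnormally high, positive integrated signal ratio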;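 note: B-score derived from integrated fluorescence ratio over the kinetic read; more negative B-score means stronger inhibition of depolarization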
TRPC6 act = mouse TRPC6 channel activation. Q61143. HEK293-TRPC6 membrane potential dye fluorescence; hits give high values. B-score at 10 µM. 310,000 tested, 0.13% active. AID 2550;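 active = B-score of the integrated fluorescence ratio above library mean plus 3 SD, and starting fluorescence ratio within library mean plus 5 SD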;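 note: higher score means more depolarization so channel activation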
TRPC4 sel inh 2 = second selectivity test of TRPC6 inhibitors: effect on mouse TRPC4; shares compounds with TRPC6 inh; inhibition, % at 10 µM; 920 tested, 42% active; HEK293 TRPC4/MOR, membrane potential dye fluorescence; channel activated by saturating DAMGO dose;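 active = compounds whose fluorescence signal differed from control wells by over 3 SD, either direction, in both duplicate plates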
TRPC4 spec = tests whether TRPC6 inhibitors also affect mouse TRPC4. shares compounds with TRPC6 inh. HEK293 TRPC4/mu-opioid, membrane potential fluorescence. 920 tested, 61% active. activity change, negative = inhibition, % at 10 µM;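 active = rise or fall in signal beyond 3 SD of buffer-only wells in both replicate plates, either sign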;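 note: integrated kinetic ratio of fluorescence range over baseline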
HEK293 MPD ctr 2-1 = parental HEK293 nonspecific activity of TRPC6 inhibitors, second screen; parental HEK293 membrane potential dye fluorescence; maximal acetylcholine challenge after compound addition; 920 tested, 31% active; signal change vs control, % at 10 µM; shares compounds with TRPC6 inh; AID 2779;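 active = membrane potential signal moving either way by over 3 SD of the maximum-effect control, in both duplicate plates, meaning non-specific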
HEK293 MPD ctr-1 = checks TRPC6 inhibitor effects in parental HEK293 cells. shares compounds with TRPC6 inh. membrane potential signal change, % at 10 µM. AID 2780. 920 tested, 60% active. parental HEK293 membrane potential dye fluorescence;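 active = membrane potential signal shifting up or down by more than 3 SD of buffer-only wells, on both duplicate plates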
HEK293 MPD ctr-2 = counter-screen for TRPC6 modulators: effect in parental HEK293 cells; membrane potential dye fluorescence; shares compounds with TRPC6 inh; membrane potential signal change, % at 10 µM; 2,400 tested, 51% active; AID 488924;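 active = membrane potential signal moves up or down beyond 5 SD from buffer-only wells, on both duplicate plates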
HEK293 MPD ctr 2-2 = parental HEK293 nonspecific activity of TRPC6 modulators, second screen. shares compounds with TRPC6 inh. membrane potential dye fluorescence; after compound, maximal acetylcholine stimulation. inhibition, % at 10 µM. 2,400 tested, 14% active. AID 488926;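 active = membrane potential signal drops by more than 5 SD from the mean control signal, in both duplicate plates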;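 note: plate controls were acetylcholine ECmax control wells for no effect and buffer only wells for full effect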
TRPC4 ctr mod = tests whether TRPC6 modulators also affect mouse TRPC4; shares compounds with TRPC6 inh; HEK293 TRPC4/mu-opioid, membrane potential fluorescence; percent change from control (negative = decrease, positive = increase), % at 10 µM; 2,400 tested, 69% active;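 active = membrane potential signal moved up or down beyond 5 SD of buffer control wells, in both duplicate plates, actives on both sides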;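 note: plate controls were assay buffer wells for no effect and DAMGO maximal-effect wells for full effect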
TRPC4 ctr inh 2 = mouse TRPC4 off-target activity of TRPC6 modulators, second screen; shares compounds with TRPC6 inh; HEK293 TRPC4/mu-opioid, membrane potential dye fluorescence; stimulated with maximal-effect DAMGO; inhibition, % at 10 µM; 2,400 tested, 55% active; AID 488928;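 active = drop in membrane potential signal beyond 5 SD of the control wells in both duplicate plates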;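 note: TRPC4 counter screen for TRPC6 hits run under conditions tuned for TRPC6 not TRPC4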
TRPC6 inh conf = confirmation of mouse TRPC6 inhibitors; shares compounds with TRPC6 inh; HEK293-TRPC6, membrane potential dye, ACh-evoked depolarization; inhibition, % at 10 µM; 3,300 tested, 43% active; AID 488960;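 active = fluorescence ratio falls more than 5 SD below the full-stimulation control mean, in both duplicate runs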;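 note: integrated fluorescence ratio of peak minus minimum over baseline after agonist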
TRPC6 act confirm = mouse TRPC6 activator confirmation; activation, % at 10 µM; HEK293-TRPC6 membrane potential dye fluorescence, FDSS; 2,800 tested, 11% active; shares compounds with TRPC6 inh;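 active = ratio signal rise beyond 5 SD above unstimulated control wells' mean, seen in both duplicate runs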;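 note: plate controls were buffer EC0 wells for no effect and acetylcholine ECmax response for full effect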
The depositor's hits bear a star; i = inactive; / = not tested or not shown.

SMILES	TRPC4 inh	TRPC4 PAM	TRPC4 agonist	TRPC6 inh	TRPC6 act	HEK293 MPD ctr-2	HEK293 MPD ctr 2-2	TRPC4 ctr mod	TRPC4 ctr inh 2	TRPC6 inh conf	TRPC6 act confirm	others
Cc1ccc(OCC(O)CN2CCN(Cc3ccc4c(c3)OCO4)CC2)cc1C (stereo not given)	i	i	i	i	i	/	/	/	/	/	/
Cc1[nH]c2ccccc2c1CN1CCN(c2ccccn2)CC1	i	i	i	i	i	/	/	/	/	/	/
O=C(C1=C[C@@H](c2ccc(C(F)(F)F)cc2)C[C@@H](OCCCCO)O1)N1CCOCC1	i	i	i	i	i	/	/	/	/	/	/
CCN(CC)CCC#CC(O)(c1ccccc1)C1CCCCC1 (stereo not given)	i	i	i	-7.6*	i	/	/	/	/	64%*	/	TRPC4 sel inh 2=62%*;TRPC4 spec=49%*;HEK293 MPD ctr 2-1=i;HEK293 MPD ctr-1=17%*
COc1ccc(Cl)cc1Nc1cc(C)nc2ccccc12	i	i	i	-5.4*	i	-76%*	i	-12%*	70%*	56%*	i
COc1ccc(OC2CCN(S(=O)(=O)c3ccc(F)cc3)CC2)cc1	i	i	i	i	i	/	/	/	/	/	/
Cc1c(NC(=O)C2(c3ccc(Cl)cc3)CCCC2)c(=O)n(-c2ccccc2)n1C	i	i	i	-6.6*	i	/	/	/	/	i	i	TRPC4 sel inh 2=i;TRPC4 spec=i;HEK293 MPD ctr 2-1=i;HEK293 MPD ctr-1=i
O=C(c1ccco1)N1CCCC(c2nc3c(nnn3Cc3cccc(Cl)c3)c(=O)[nH]2)C1 (stereo not given)	i	i	i	-5.2*	i	i	i	17%*	i	50%*	i
Cc1ccc(-c2nc(N3CCN(C)CC3)c3ccccc3n2)cc1	i	i	i	-9*	i	/	/	/	/	i	i	TRPC4 sel inh 2=i;TRPC4 spec=-21%*;HEK293 MPD ctr 2-1=i;HEK293 MPD ctr-1=-360%*
CCN(CC)S(=O)(=O)c1ccc(N2CCOCC2)c(NC(=O)c2ccccc2)c1	i	i	i	i	i	/	/	/	/	/	/
COc1ccc(-c2sc(Nc3ccccc3)n[n+]2-c2ccc(F)cc2)c(C)c1C	i	i	i	-5.4*	i	i	i	i	63%*	i	i
COCCN1CC(O)=C(c2nc3ccccc3c(=O)[nH]2)C1=N	i	i	i	i	i	/	/	/	/	/	/
NC(=O)COC(=O)C1c2ccccc2Oc2ccccc21	i	i	i	i	i	/	/	/	/	/	/
Cc1cc(C)c(S(=O)(=O)NCCCn2ccnc2)cc1C	i	i	i	i	i	/	/	/	/	/	/
CCSc1ccc2cc(OC)ccc2[n+]1CC	i	i	i	-7.6*	i	/	/	/	/	62%*	i	TRPC4 sel inh 2=76%*;TRPC4 spec=-21%*;HEK293 MPD ctr 2-1=39%*;HEK293 MPD ctr-1=-314%*
C=CCN(c1ccccc1)S(=O)(=O)c1cccc(C(=O)NC2CCN(Cc3ccccc3)CC2)c1	i	i	i	-6.6*	i	i	i	i	57%*	i	i
CC(C)(CO)NCc1ccccc1OCC(=O)Nc1ccccc1	i	i	i	i	i	/	/	/	/	/	/
COc1ccc(OCC(O)CNC(=O)c2ccc(OC)cc2)cc1 (stereo not given)	i	i	i	i	i	/	/	/	/	/	/
CCOC(=O)SC1=N/C(=C\c2ccc(N(C)C)cc2)C(=O)S1	i	i	i	-6*	12*	i	i	12%*	i	i	i
OCCN(CC#CC(O)(c1ccccc1)c1cccc(F)c1)CCO (stereo not given)	i	i	i	i	i	/	/	/	/	/	/
N#C/C(=C\c1c(N2CCCCC2)nc2ccccn2c1=O)S(=O)(=O)c1ccccc1	i	i	i	-5.3*	i	i	i	-14%*	48%*	i	i
CC(C)c1c(O)nc(SCCN2CCOCC2)[nH]c1=O	i	i	i	i	i	/	/	/	/	/	/
O=c1c2ccccc2nc(SCCN2CCCCC2)n1CCc1ccccc1	i	i	i	-7.8*	i	/	/	/	/	68%*	i	TRPC4 sel inh 2=42%*;TRPC4 spec=i;HEK293 MPD ctr 2-1=i;HEK293 MPD ctr-1=i
COc1ccc(C(=O)NC(CC(=O)O)c2cc([N+](=O)[O-])ccc2Cl)c(SC)c1 (stereo not given)	i	i	i	i	i	/	/	/	/	/	/
Cc1cccc2nc(-c3cccnc3)c(NCCC(C)C)n12	i	i	i	-5.5*	i	i	i	-24%*	84%*	41%*	i
Cc1ccc(-n2nnnc2CNC(=O)c2ccc3c(c2)OCO3)cc1C	i	i	i	-8.1*	i	i	95%*	19%*	i	80%*	i
COc1ccc2cc3[n+](cc2c1OC)CCc1cc2c(cc1-3)OCO2	i	i	i	-5.2*	i	i	110%*	i	i	i	i
COC(=O)[C@@]12CCCN1[C@H](c1ccc(-c3ccccc3)cc1)[C@@H]1C(=O)N(C)C(=O)[C@@H]12	i	i	i	i	i	/	/	/	/	/	/
O=S(=O)(c1ccc2oc3ccc(S(=O)(=O)N4CCCCC4)cc3c2c1)N1CCCCC1	i	i	i	i	i	/	/	/	/	/	/
